A short description of data set [1]: Cmax in New Zealand White Rabbit eye tear at 0.1 mg per eye, TOP and measured upto 72 hrs by LC-MS/MS analysis. More on the design: time < 72 hrs, dose 0.1 mg, route top. The format is ADME, tissue-based, Oryctolagus cuniculus, Secretion of lacrimal gland. Particulars: in vivo, topical_or_ocular. A digest of the protocol: (§1)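 Male New Zealand White rabbits each received a single topical eye drop of 0.1 mg/eye, formulated in 5% polyoxyl 35 castor oil in sodium phosphate buffer. Plasma, tear, cornea, conjunctiva and retina were sampled from one eye at 0.5, 1, 4, 8, 12, 24, 48 and 72 h. Levels were measured by LC-MS/MS in tear and tissue homogenates. Parameters came from non-compartmental analysis of composite means, n = 3.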

A short description of data set [2]: Cytotoxicity against human Corneal epithelial cells assessed as reduction in cell viability at 30 uM incubated for 48 hrs with medium changed every 12 hrs by MTS assay. It counts as toxicity, cell-based. In a few lines: (§2)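 Immortalized human corneal or conjunctival epithelial cells were plated and, after 24 h, exposed to 30 μM compound for 48 h. DMSO served as control and 0.01% Triton X-100 as the lysis control. Medium and compound were renewed every 12 h. Viability was read by MTS, 1 h incubation, absorbance at 490 nm; n = 3.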

Data set [3] in a line: AUC (0 to infinity) in New Zealand White Rabbit conjunctiva at 0.1 mg per eye, TOP and measured upto 72 hrs by LC-MS/MS analysis. More on the design: time < 72 hrs, dose 0.1 mg, route top. It counts as ADME, tissue-based, Oryctolagus cuniculus. Particulars: topical or ocular. A digest of the protocol:
as §1

Data set [4] in a line: Tmax in New Zealand White Rabbit conjunctiva at 0.1 mg per eye, TOP and measured upto 72 hrs by LC-MS/MS analysis. It counts as ADME, tissue-based, Oryctolagus cuniculus. Particulars: in vivo, topical_or_ocular. A digest of the protocol: as §1
A short description of data set [5]: Half life in New Zealand White Rabbit eye tear at 0.1 mg per eye, TOP and measured upto 72 hrs by LC-MS/MS analysis. The format is ADME, tissue-based, Oryctolagus cuniculus, Secretion of lacrimal gland. Particulars: in vivo, topical_or_ocular. A digest of the protocol:
as §1

The nature of data set [6]: Tmax in New Zealand White Rabbit cornea at 0.1 mg per eye, TOP and measured upto 72 hrs by LC-MS/MS analysis. It counts as ADME, tissue-based, Oryctolagus cuniculus. Conditions: in vivo, topical_or_ocular. A digest of the protocol: as §1
The nature of data set [7]: Half life in New Zealand White Rabbit cornea at 0.1 mg per eye, TOP and measured upto 72 hrs by LC-MS/MS analysis. It counts as ADME, tissue-based, Oryctolagus cuniculus. Conditions: in vivo, topical_or_ocular. In a few lines: as §1
Data set [8] is described as follows: Solubility of compound in PBS at 7.5 at 0.5 mg/ml incubated for 90 mins by LC-MS/MS analysis. The format is physicochemical. Particulars: PBS, pH 7.5. In a few lines:
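Thermodynamic solubility: compound at 0.5 mg/mL in isotonic phosphate-buffered saline, pH 7.5, vortexed for 90 min. The solution was then filtered sequentially through 0.45, 1.2 and 5.0 μm filters. Concentration was measured by LC-MS/MS against a ≥6-point internal-standard calibration curve (weighted 1/x linear or quadratic) and back-calculated.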

Data set [9] is described as follows: AUC (0 to 24 hrs) in New Zealand White Rabbit cornea at 0.1 mg per eye, TOP and measured upto 72 hrs by LC-MS/MS analysis. Particulars: topical or ocular. The format is ADME, tissue-based, Oryctolagus cuniculus. Also noted: dose 0.1 mg, time < 72 hrs, route top. A digest of the protocol: as §1
Data set [10] is described as follows: Half life in New Zealand White Rabbit conjunctiva at 0.1 mg per eye, TOP and measured upto 72 hrs by LC-MS/MS analysis. It counts as ADME, tissue-based, Oryctolagus cuniculus. Conditions: in vivo, topical_or_ocular. A digest of the protocol:
as §1

A short description of data set [11]: Tlast in New Zealand White Rabbit eye tear at 0.1 mg per eye, TOP and measured upto 72 hrs by LC-MS/MS analysis. The format is ADME, tissue-based, Oryctolagus cuniculus, Secretion of lacrimal gland. Conditions: in vivo, topical_or_ocular. In a few lines:
as §1

Data set [12] is described as follows: AUClast in New Zealand White Rabbit eye tear at 0.1 mg per eye, TOP and measured upto 72 hrs by LC-MS/MS analysis. The format is ADME, tissue-based, Oryctolagus cuniculus, Secretion of lacrimal gland. Also noted: dose 0.1 mg, time < 72 hrs, route top. Particulars: in vivo, topical_or_ocular. A digest of the protocol: as §1
Data set [13] is described as follows: Tlast in New Zealand White Rabbit conjunctiva at 0.1 mg per eye, TOP and measured upto 72 hrs by LC-MS/MS analysis. It counts as ADME, tissue-based, Oryctolagus cuniculus. Particulars: in vivo, topical_or_ocular. A digest of the protocol: as §1
Data set [14] is described as follows: AUC (0 to 24 hrs) in New Zealand White Rabbit conjunctiva at 0.1 mg per eye, TOP and measured upto 72 hrs by LC-MS/MS analysis. It counts as ADME, tissue-based, Oryctolagus cuniculus. Also noted: dose 0.1 mg, time < 72 hrs, route top. Conditions: topical or ocular. In a few lines: as §1
Data set [15] can be described thus: AUC (0 to 24 hrs) in New Zealand White Rabbit eye tear at 0.1 mg per eye, TOP and measured upto 72 hrs by LC-MS/MS analysis. The format is ADME, tissue-based, Oryctolagus cuniculus, Secretion of lacrimal gland. More on the design: dose 0.1 mg, time < 72 hrs, route top. Particulars: in vivo, topical_or_ocular. A digest of the protocol: as §1
Data set [16] is described as follows: Cmax in New Zealand White Rabbit conjunctiva at 0.1 mg per eye, TOP and measured upto 72 hrs by LC-MS/MS analysis. Particulars: topical or ocular. Also noted: dose 0.1 mg, time < 72 hrs, route top. The format is ADME, tissue-based, Oryctolagus cuniculus. In a few lines:
as §1

Data set [17] is described as follows: Tlast in New Zealand White Rabbit cornea at 0.1 mg per eye, TOP and measured upto 72 hrs by LC-MS/MS analysis. The format is ADME, tissue-based, Oryctolagus cuniculus. Conditions: in vivo, topical_or_ocular. In a few lines:
as §1

Data set [18] can be described thus: AUC (0 to infinity) in New Zealand White Rabbit eye tear at 0.1 mg per eye, TOP and measured upto 72 hrs by LC-MS/MS analysis. The format is ADME, tissue-based, Oryctolagus cuniculus, Secretion of lacrimal gland. More on the design: time < 72 hrs, dose 0.1 mg, route top. Particulars: in vivo, topical_or_ocular. A digest of the protocol: as §1
Data set [19] can be described thus: AUC (0 to infinity) in New Zealand White Rabbit cornea at 0.1 mg per eye, TOP and measured upto 72 hrs by LC-MS/MS analysis. More on the design: time < 72 hrs, dose 0.1 mg, route top. Conditions: topical or ocular. The format is ADME, tissue-based, Oryctolagus cuniculus. A digest of the protocol:
as §1

A short description of data set [20]: Cytotoxicity against human Conjunctival epithelial cells assessed as reduction in cell viability at 30 uM incubated for 48 hrs with medium changed every 12 hrs by MTS assay. It counts as toxicity, cell-based. In a few lines: as §2
Data set [21] can be described thus: Cmax in New Zealand White Rabbit cornea at 0.1 mg per eye, TOP and measured upto 72 hrs by LC-MS/MS analysis. The format is ADME, tissue-based, Oryctolagus cuniculus. More on the design: dose 0.1 mg, time < 72 hrs, route top. Particulars: topical or ocular. In a few lines: as §1
The nature of data set [22]: AUClast in New Zealand White Rabbit cornea at 0.1 mg per eye, TOP and measured upto 72 hrs by LC-MS/MS analysis. More on the design: dose 0.1 mg, time < 72 hrs, route top. The format is ADME, tissue-based, Oryctolagus cuniculus. Particulars: topical or ocular. In a few lines: as §1
Data set [23] can be described thus: AUClast in New Zealand White Rabbit conjunctiva at 0.1 mg per eye, TOP and measured upto 72 hrs by LC-MS/MS analysis. The format is ADME, tissue-based, Oryctolagus cuniculus. Also noted: time < 72 hrs, dose 0.1 mg, route top. Particulars: topical or ocular. In a few lines:
as §1

Converted amounts (≈) assume the structure as drawn.

As for `COc1ccc(-c2ccnc3cc(C(=O)N4CCN(C(=O)c5ccccc5)[C@@H](C)C4)nn23)cc1OC`, the Cmax in data set [1] stood at 749 ng/mL; in [16], 793 ng/mL; in data set [21], 7840 ng/mL. In addition, the Activity entry in data set [2] and in data set [20] was “Non-Toxic” throughout. Besides, the values for the AUC(0-inf) in [3] and in data set [19] were 13700 ng·h/mL and 35800 ng·h/mL, respectively. For the same compound, the Tmax in data set [4] and in [6] was 0.5 h each time. Also, the t1/2 is 29.8 h in data set [5], 23.1 h in [7] and 40.6 h in data set [10]. The compound also yielded a solubility (thermodynamic) at 1.5 h in [8] of 134 µM (≈ 65.3 µg/mL). Further, the AUC(0-t) at 72 h in data set [9] stood at 19400 ng·h/mL; in data set [14], 4730 ng·h/mL; in [22] it was 28300 ng·h/mL; in data set [23] it was 9820 ng·h/mL. Also, the Tlast in data set [11], in [13] and in data set [17] was 72 h each time. This compound also registered an AUClast in [12] of 16573 ng·h/mL. Also, the AUC in data set [15] came to 7952 ng·h/mL; in [18], 18750 ng·h/mL.

These data come from ChEMBL document CHEMBL5316288, “Synthetic Strategies for Improving Solubility: Optimization of Novel Pyrazolo[1,5-a]pyrimidine CFTR Activator That Ameliorates Dry Eye Disease” (J Med Chem, 2023).
